# Source: PubChem BioAssay (SRMLSC)
# Fibroblast inh: blocks proliferation of human lung fibroblasts; hit rate 1.1% among 85,000; viability, % at 10 µM; AID 719; LL 47 human lung fibroblast viability, ATP luminescence; hits give low values;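 active means viability at or below 50% in the single dose screen; inactive means viability above 50%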;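 further: compound exposure lasted 72 h before the ATP readout; 100% = median luminescence of untreated cell-only wells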
#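 Material: human LL 47 lung fibroblast cells; quantity: 1,150 cells/well; medium: IMEM plus 15% FBS; doses: 0.1% DMSO in all compound wells; timing: overnight attachment after seeding, then 72 h compound exposure at 37 °C; detection: CellTiter-Glo luminescence; measure: % viability of median cell-only signal; controls: cell-only wells, no compound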
# bCat KO growth: beta-catenin-lacking colon tumor cell growth suppression; HCT116 beta-catenin knockout viability, CellTiter-Glo, 60 h; hits give low values; viability, % at 10 µM; hit rate 1.5% among 140,000;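 active means viability at or under a set limit, the compound median less 4 SD, cut at about 6% in these data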;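 further: 0% = Hyamine 1622 control at 20 µM and 100% = untreated cell control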
# H69AR growth 86K: growth inhibitors of human H69AR lung tumor cells. H69AR lung tumor viability, ATP luminescence, 72 h; hits give low values. viability, % at 10 µM. hit rate 6% among 85,000. AID 598;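 active means viability at or below 40%; inactive means viability above 40%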;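 further: multidrug resistant small cell line overexpressing MRP-1 efflux transporter; 100% = mean luminescence of untreated control wells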
# HUVEC inhibit: inhibitors of human endothelial cell proliferation. HUVEC proliferation, CellTiter-Glo luminescence, 72 h; hits give low values. viability, % at 10 µM (by protocol). hit rate 1.1% among 86,000. AID 648;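 active means viability at or below 30%; inactive means viability above 30%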;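 further: 100% = median luminescence of DMSO-only cell control wells on each plate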
# PTEN del growth: suppresses growth of cells with PTEN deletion | HCT116 PTEN-null viability, CellTiter-Glo, 60 h; hits give low values | viability, % at 10 µM | hit rate 1.2% among 140,000;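 active means viability at or below a set limit, 4 SD under the median of all tested compounds, cut at about 3.7% in these data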;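 further: PTEN knockout HCT116 line with beta catenin targeted HCT116 as companion control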
# Starred values were filed as active, the others as inactive; . = not tested or not shown. The entries come from a sample that favours hits as a whole.
SMILES,Fibroblast inh,bCat KO growth,H69AR growth 86K,HUVEC inhibit,PTEN del growth
Cc1cc(NC(=O)CCS(=O)(=O)c2nc(-c3ccccc3)cc(C(F)(F)F)n2)no1,5.6*,68.9,0.7*,24.0*,70.7
COCCN1CCn2c(nc3cc(NC(=O)NC4CCCCC4)ccc32)C1,90.0,103.0,91.5,90.1,98.0
CCOC(=O)c1c(C)[nH]c(C(=O)Cn2nnc(-c3ccccc3)n2)c1C,80.2,91.9,60.5,81.0,102.1
Cn1c(=O)cc(SCC(=O)NCc2ccco2)c2ccccc21,87.7,90.5,107.6,90.1,97.7
Cc1ccc2[nH]c(=O)c(CN(Cc3cccnc3)C(=O)c3ccncc3)cc2c1,88.4,46.5,28.3*,62.2,46.5
COc1ccccc1/C=C/C1(C(=O)NC2CCCC2)CC(=O)N1c1ccc(F)cc1 (stereo not drawn),1.9*,16.6,0.5*,34.8,14.8
CN1CCN(CCOC2Cc3ccccc3Sc3ccc(Cl)cc32)CC1 (stereo not drawn),.,29.1,.,.,32.8
COc1ccc(CNC(NC(=O)c2ccccc2)(C(F)(F)F)C(F)(F)F)cc1,.,94.4,.,.,88.2
O=C(NC1CC1)c1ccc2c(c1)C1C3CCC(C3)C1C(c1ccccc1)N2 (stereo not drawn),.,81.4,.,.,70.1
CCCCN(CC)c1nc(N)c2c(N)nc(OCC)cc2c1C#N,82.2,71.8,33.9*,79.8,74.8
Cc1cc(C)c2nc(NC(=O)[C@@H](NC(=O)c3cccc(S(=O)(=O)N4CCOCC4)c3)C(C)C)sc2c1,.,65.8,.,.,62.5
Cc1ccsc1C1NC(=O)c2c(sc3c2CCCC3)N1 (stereo not drawn),.,80.2,.,.,85.7
COc1ccc(-c2cc(C(F)(F)F)c(C#N)c(SCC(=O)Nc3ccccc3C#N)n2)cc1,.,3.2*,.,.,4.9
CCN(CC)c1ccc(NC(=O)c2cccc(OC)c2)c(C)c1,72.2,19.6,18.7*,55.3,23.2
O=C(NCc1ccco1)c1ccc(Cn2c(=O)c3ccccc3n(Cc3cccc(Cl)c3)c2=O)cc1,68.1,60.6,30.9*,62.3,63.2
CCCn1c(=O)c(C(=O)Nc2cnccn2)c(O)c2ccccc21,105.1,.,97.2,114.3,.
Cc1ccc(-c2nnn(CC(=O)N(CC(=O)NC3CCCC3)c3cnc4ccccc4c3)n2)o1,99.8,90.4,76.5,98.2,89.7
COC(=O)c1ccc2c(=O)n(Cc3ccco3)c(SCC(=O)Nc3ccc(C)c(Cl)c3)nc2c1,11.8*,9.1,8.1*,50.2,8.1
COc1cccc(C(=O)Nc2ccc(NC(=O)C(C)(C)C)cn2)c1,.,93.2,36.7*,99.7,97.8
Cc1ccc(S(=O)(=O)N(C(=O)c2ccncc2)c2ccc(OC(=O)c3ccncc3)c3ccccc23)cc1,.,8.8,.,.,6.4
Cn1c2ccccc2c(=O)c2c(=O)n(C3CCCCC3)c(-c3cccs3)nc21,40.6*,24.8,34.2*,53.6,13.9
COc1ccc(N(C(=O)Cc2cccs2)C(C(=O)NC2CCCCC2)c2cccn2C)cc1 (stereo not drawn),86.0,90.4,78.1,78.2,83.5
CCCCn1c(SCC(=O)c2ccc(OC)cc2OC)nc2cc(S(N)(=O)=O)ccc21,101.9,86.5,73.0,113.2,93.6
COc1ccc2c(c1OC)C(=O)N1c3ccccc3C(=O)N(c3ccc(F)cc3)C21 (stereo not drawn),93.2,61.1,11.8*,88.2,75.3
CCOC(=O)CSC1=C(C#N)C(c2ccccc2OCC)C(C#N)C(=O)N1 (stereo not drawn),93.4,95.1,27.3*,69.6,91.5
SMILES,Fibroblast inh,bCat KO growth,H69AR growth 86K,HUVEC inhibit,PTEN del growth
S=C(Nc1ccc(Br)cc1)NC1CCCCC1,.,56.1,.,.,52.6
N#CC1=C(N)NC(SCc2ccc(F)cc2)=C(C#N)C12CCCCC2,54.1,18.9,10.4*,36.4,18.0
COc1cc(NC(=O)c2cc(-c3cccc(O)c3)on2)cc(OC)c1OC,91.9,93.4,28.0*,65.8,87.5
O=C(Nc1cccs1)OCCN1CCN(Cc2ccccc2)CCC1=O,.,90.0,.,.,104.5
C=CCNC(=O)COc1cc(C)ccc1C,.,87.8,.,.,89.3
Cc1onc(-c2ccccc2Cl)c1C(=O)N1CCN(C(=O)c2ccco2)CC1,101.0,85.4,95.0,95.2,86.2
CC(=O)c1ccc(S(=O)(=O)N(Cc2cc3cc4c(cc3[nH]c2=O)OCCO4)CC2CCCO2)cc1 (stereo not drawn),95.1,108.1,75.5,94.4,97.8
Cc1cc(C(=O)N[C@H](c2ccccc2)[C@@]2(C)C[C@@H]2[C@@H](C)C(=O)Nc2ccc3ccccc3c2)n(C)n1,.,21.2,.,.,14.1
COC(=O)c1cc(COc2ccc3c(c2)oc(=O)c2ccccc23)c(C)o1,97.8,28.4,19.6*,24.8*,47.5
COc1cc(C(=O)N2CCC(O)(c3ccccc3)CC2)cc(OC)c1OC,.,85.9,.,.,81.3
CCOC(=O)c1ccc(NC(=O)COC(=O)Cc2csc(-c3ccccc3)n2)cc1,.,87.4,.,.,92.8
CCOC(=O)Cc1csc(NC(=O)c2ccc(Cl)nc2)n1,96.3,60.6,28.7*,82.8,53.3
COc1ccc(COc2cc(-c3cccc(OC)c3)nc3ccc(N)cc23)cc1,.,14.1,.,.,14.0
CCCNC(=O)CSc1nc(-c2cccs2)cc(C(F)(F)F)n1,96.8,89.6,88.0,100.2,75.7
COc1ccc(C(=O)NC(=S)NC(C)(C)C)cc1Br,.,92.6,.,.,81.7
Cc1ccccc1S(=O)(=O)Cc1ccc(C(=O)N2CCN(c3ccc(F)cc3)CC2)o1,92.7,60.1,33.5*,92.0,64.4
COC(=O)CCSc1cc(NCCOC(C)=O)c([N+](=O)[O-])c2nonc12,.,96.5,.,.,96.5
CCCN1C[C@H](CSC)C[C@@H]2c3cccc4[nH]cc(c34)C[C@H]21,.,81.7,.,.,88.0
Cc1cc(NCCN2CCOCC2)n2nc(C)c(-c3ccccc3)c2n1,89.7,87.2,27.3*,88.7,88.7
CC1(C)CC(=O)C(Sc2ccccc2[N+](=O)[O-])=C(O)C1,.,100.3,.,.,97.9
COc1ccccc1N1C(=O)CC(Sc2n[nH]c(-c3cccc(C)c3)n2)C1=O (stereo not drawn),.,100.2,.,.,100.3
COC(=O)c1cc(N2C(=O)C3C(C2=O)C2(C)C=CC3(C)O2)ccc1Cl (stereo not drawn),58.0,89.9,0.7*,61.2,90.2
O=C(CCCO)CCCCCCCCC[C@H]1N[C@H](CO)[C@@H](O)[C@@H]1O,.,93.7,.,.,99.1
COc1ccc2oc(=O)c(-c3nnc(NCc4ccco4)s3)cc2c1,94.7,4.2*,2.6*,19.9*,3.8*
CC(C)SC1=NC(C)(C)C=C(/C=C/c2ccc(Cl)cc2Cl)N1,82.2,18.6,33.6*,26.4*,21.7
CN1CCN(c2nc(NCCOC34CC5CC(CC(C5)C3)C4)nc(OCC(F)(F)F)n2)CC1,56.2,29.9,1.9*,9.5*,25.6
O=c1[nH]c(=O)n([C@H]2C[C@H](O)[C@@H](CO)O2)cc1F,79.9,45.0,14.7*,62.0,36.5
